Experimental data as given in ChEMBL document CHEMBL1156942, “Inhibitors of hepatitis C virus polymerase: synthesis and characterization of novel 2-oxy-6-fluoro-N-((S)-1-hydroxy-3-phenylpropan-2-yl)-benzamides” (Bioorg Med Chem Lett, 2010).
Active and inactive are the calls of the source. The rule behind the calls is not given here.

Key:
Hepatitis C virus [1] = assay: Inhibition of HCV Con1 NS5B polymerase; format: functional, Hepatitis C virus (isolate Con1); details: 1b
How it was run: (§1)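 The buffer is 20 mM HEPES pH 7.3, 7.5 mM DTT, 10 mM MgCl2, 60 mM NaCl, RNasin, BSA, GTP/ATP/UTP, and CTP supplemented to 20 nM. It uses 100 nM heteropolymer RNA template and 0.25 mM trinucleotide initiator. Incubation is 2 h at room temperature, then stopped with EDTA, and filter-bound label is counted. IC50 comes from 10 twofold dilutions in duplicate, averaged over two separate weighings.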

Hepatitis C virus [2] = assay: Inhibition of HCV Con1 NS5B polymerase C316N mutant; format: functional, Hepacivirus hominis; details: isolate Con1
How it was run: (§2)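 Mutant Con1 NS5B (Δ21) at 30 nM was run in a de novo initiation assay with 100 nM heteropolymer RNA template and 0.25 mM trinucleotide initiator. Incubation: RT, 2 h, stopped with EDTA. Read-out: filter-bound label. IC50 from 10 twofold dilutions in duplicate; means of duplicates on two weighings.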

Hepatitis C virus [3] = assay: Inhibition of HCV 1a NS5B polymerase; format: functional, Hepatitis C virus subtype 1a; how it was run: as §1
Hepatitis C virus [4] = assay: Inhibition of HCV Con1 NS5B polymerase G554D mutant; format: functional, Hepacivirus hominis; details: isolate Con1; how it was run: as §2
Hepatitis C virus [5] = assay: Inhibition of HCV Con1 NS5B polymerase M414T mutant; format: functional, Hepacivirus hominis; details: isolate Con1; how it was run: as §2
Hepatitis C virus [6] = assay: Inhibition of HCV Con1 NS5B polymerase C316Y mutant; format: functional, Hepacivirus hominis; details: isolate Con1; how it was run: as §2
[7] = system: Hepatitis C virus genotype 4; assay: Inhibition of HCV genotype 4 NS5B polymerase up to 200 uM
[8] = system: Hepatitis C virus genotype 3; assay: Inhibition of HCV genotype 3 NS5B polymerase up to 200 uM
Hepatitis C virus [9] = assay: Selectivity ratio of IC50 for HCV Con1 NS5B polymerase G554D mutant to IC50 for HCV 1b Con1 NS5B polymerase; format: functional, Hepacivirus hominis, isolate Con1
Hepatitis C virus [10] = assay: Selectivity ratio of IC50 for HCV Con1 NS5B polymerase C316Y mutant to IC50 for HCV 1b Con1 NS5B polymerase; format: functional, Hepacivirus hominis, isolate Con1
Hepatitis C virus [11] = assay: Selectivity ratio of IC50 for HCV Con1 NS5B polymerase M414T mutant to IC50 for HCV 1b Con1 NS5B polymerase; format: functional, Hepacivirus hominis, isolate Con1
[12] = system: Hepatitis C virus genotype 2; assay: Inhibition of HCV genotype 2 NS5B polymerase up to 200 uM

Compound	IC50 (Hepatitis C virus [1]) [µM]	also measured
CC(C)CCNC(=O)c1c(F)cccc1OCC(=O)N[C@H](CO)Cc1ccccc1	> 20	–
O=C(COc1cccc(F)c1C(=O)NCCC1CCCCC1)N[C@H](CO)Cc1ccccc1	> 20	–
CCOCCN(CCOCC)C(=O)c1c(F)cccc1OCC(=O)N[C@H](CO)Cc1ccccc1	> 20	–
CCN(CCOC)C(=O)c1c(F)cccc1OCC(=O)N[C@H](CO)Cc1ccccc1	8	–
CC(C)(C)CCNC(=O)c1c(F)cccc1OCC(=O)N[C@H](CO)Cc1ccccc1	> 20	–
CCCN(CCOC)C(=O)c1c(F)cccc1OCC(=O)N[C@H](CO)Cc1ccccc1	17	–
CNC(=O)c1c(-c2ccc(F)cc2)oc2cc(N(CCO)S(C)(=O)=O)c(C3CC3)cc12 [NESBUVIR]	–	IC50 (Hepatitis C virus [2]): 0.12 µM; IC50 (Hepatitis C virus [3]): 0.04 µM; IC50 (Hepatitis C virus [4]): 0.05 µM; IC50 (Hepatitis C virus [5]): 0.06 µM; IC50 (Hepatitis C virus [6]): 2 µM
CN(CCc1ccccc1)C(=O)c1c(F)cccc1OCC(=O)N[C@H](CO)Cc1ccccc1	20	–
COCCNC(=O)c1c(F)cccc1OCC(=O)N[C@H](CO)Cc1ccccc1	> 20	–
CCCCN(C)C(=O)c1c(F)cccc1OCC(=O)N[C@H](CO)Cc1ccccc1	–	IC50 (Hepatitis C virus [2]): 0.9 µM; inhibition [7]: inactive; inhibition [8]: inactive; Ratio IC50 (Hepatitis C virus [9]): 150; Ratio IC50 (Hepatitis C virus [10]): 100; Ratio IC50 (Hepatitis C virus [11]): 10; IC50 (Hepatitis C virus [3]): 43 µM; IC50 (Hepatitis C virus [4]): 120 µM; IC50 (Hepatitis C virus [5]): 10 µM; IC50 (Hepatitis C virus [6]): 90 µM; inhibition [12]: inactive
CCN(C(=O)c1c(F)cccc1OCC(=O)N[C@H](CO)Cc1ccccc1)C(C)C	7	–
O=C(COc1cccc(F)c1C(=O)NCCc1ccccc1)N[C@H](CO)Cc1ccccc1	> 20	–
O=C(COc1cccc(F)c1C(=O)N1CCCCC1)N[C@H](CO)Cc1ccccc1	> 20	–
COC[C@H]1CCCN1C(=O)c1c(F)cccc1OCC(=O)N[C@H](CO)Cc1ccccc1	20	–
COC[C@H](Cc1ccccc1)NC(=O)COc1cccc(F)c1C(=O)NCCC1=CCCCC1	> 20	–
CCCN(C)C(=O)c1c(F)cccc1OCC(=O)N[C@H](CO)Cc1ccccc1	6	–
CC(C)(C)CC[C@@]1(C)CC(C2=NS(=O)(=O)c3cc(NS(C)(=O)=O)ccc3N2)=C(O)c2ccccc21	–	IC50 (Hepatitis C virus [2]): 0.004 µM; IC50 (Hepatitis C virus [3]): 0.003 µM; IC50 (Hepatitis C virus [4]): 0.3 µM; IC50 (Hepatitis C virus [5]): 0.004 µM; IC50 (Hepatitis C virus [6]): 0.008 µM
C[S+]([O-])CCNC(=O)c1c(F)cccc1OCC(=O)N[C@H](CO)Cc1ccccc1 (stereo partly specified)	> 20	–
CCOc1cc(CCNC(=O)c2c(F)cccc2OCC(=O)N[C@H](CO)Cc2ccccc2)ccc1OC	> 20	–
O=C(COc1cccc(F)c1C(=O)NCCC1=CCCCC1)N[C@@H](CO)Cc1ccccc1	> 20	–
O=C(COc1cccc(F)c1C(=O)NCCCCO)N[C@H](CO)Cc1ccccc1	> 20	–
O=C(COc1cccc(F)c1C(=O)N1CCC(c2ccccc2)C1)N[C@H](CO)Cc1ccccc1 (stereo partly specified)	10	–
O=C(COc1cccc(F)c1C(=O)N1CCCC1)N[C@H](CO)Cc1ccccc1	> 20	–
COC[C@@H]1CCCN1C(=O)c1c(F)cccc1OCC(=O)N[C@H](CO)Cc1ccccc1	7.7	–
CCCCNC(=O)c1c(F)cccc1OCC(=O)N[C@H](CO)Cc1ccccc1	> 20	–
O=C(COc1cccc(F)c1C(=O)N[C@H](CO)Cc1ccccc1)NCCC1=CCCCC1	> 20	–
O=C(COc1cccc(F)c1C(=O)N1CCCC1Cc1ccccn1)N[C@H](CO)Cc1ccccc1 (stereo partly specified)	> 20	–

Second part, led by results:

IC50 (Hepatitis C virus [1]) [µM]	Compound	also measured
2.6	CCCN(CC1CC1)C(=O)c1c(F)cccc1OCC(=O)N[C@H](CO)Cc1ccccc1	–
1.9	O=C(COc1cccc(F)c1C(=O)N1CCCC1c1cccc(Cl)c1)N[C@H](CO)Cc1ccccc1 (stereo partly specified)	–
6	CCN(CC)C(=O)c1c(F)cccc1OCC(=O)N[C@H](CO)Cc1ccccc1	–
4.3	O=C(COc1cccc(F)c1C(=O)NCCC1=CCCCC1)N[C@H](CO)Cc1ccccc1	–
2.3	CC1CCN(C(=O)c2c(F)cccc2OCC(=O)N[C@H](CO)Cc2ccccc2)CC1	–
2.3	CCCN(CC)C(=O)c1c(F)cccc1OCC(=O)N[C@H](CO)Cc1ccccc1	–
2.2	C=CCN(CC=C)C(=O)c1c(F)cccc1OCC(=O)N[C@H](CO)Cc1ccccc1	–
4.6	COC(=O)[C@H](c1ccccc1)N(C)C(=O)c1c(F)cccc1OCC(=O)N[C@H](CO)Cc1ccccc1	–
2.7	CCCN(CCC)C(=O)c1c(F)cccc1OCC(=O)N[C@H](CO)Cc1ccccc1	–
6	COCCN(C(=O)c1c(F)cccc1OCC(=O)N[C@H](CO)Cc1ccccc1)C(C)C	–
4.3	COC(=O)[C@@H](Cc1ccccc1)N(C)C(=O)c1c(F)cccc1OCC(=O)N[C@H](CO)Cc1ccccc1	–
0.47	CC(C)CCN(C)C(=O)c1c(F)cccc1OCC(=O)N[C@H](CO)Cc1ccccc1	–
4	O=C(COc1cccc(F)c1C(=O)N1CCCC1C1CCCCC1)N[C@H](CO)Cc1ccccc1 (stereo partly specified)	–
0.43	C[C@H](c1ccccc1)N(C)C(=O)c1c(F)cccc1OCC(=O)N[C@H](CO)Cc1ccccc1	–
2.6	O=C(COc1cccc(F)c1C(=O)N1CCCCCC1)N[C@H](CO)Cc1ccccc1	–
0.47	CCCCN(CC)C(=O)c1c(F)cccc1OCC(=O)N[C@H](CO)Cc1ccccc1	–
